Laboratory results taken from ChEMBL document CHEMBL4196223 (J Med Chem, 2018).
Where a SMILES comes first, the peptide text is derived from it. Bridges are numbered along the chain shown (N, C = ends).

Experiments:
Type in all cases: cell-based
[1] = molecular target: Nicotinic acetylcholine receptor alpha9/alpha10 (Rattus norvegicus, UniProt P43144+Q9JLB5); test: Antagonist activity at rat alpha9alpha10 nACHR expressed in Xenopus laevis oocytes assessed as inhibition of acetyl choline-induced membrane currents pre-incubated for 5 mins prior to acetyl choline pulse at -70 mV potential by two-electrode voltage clamp assay
Chain of Nicotinic acetylcholine receptor alpha9/alpha10 (P43144 whole entry): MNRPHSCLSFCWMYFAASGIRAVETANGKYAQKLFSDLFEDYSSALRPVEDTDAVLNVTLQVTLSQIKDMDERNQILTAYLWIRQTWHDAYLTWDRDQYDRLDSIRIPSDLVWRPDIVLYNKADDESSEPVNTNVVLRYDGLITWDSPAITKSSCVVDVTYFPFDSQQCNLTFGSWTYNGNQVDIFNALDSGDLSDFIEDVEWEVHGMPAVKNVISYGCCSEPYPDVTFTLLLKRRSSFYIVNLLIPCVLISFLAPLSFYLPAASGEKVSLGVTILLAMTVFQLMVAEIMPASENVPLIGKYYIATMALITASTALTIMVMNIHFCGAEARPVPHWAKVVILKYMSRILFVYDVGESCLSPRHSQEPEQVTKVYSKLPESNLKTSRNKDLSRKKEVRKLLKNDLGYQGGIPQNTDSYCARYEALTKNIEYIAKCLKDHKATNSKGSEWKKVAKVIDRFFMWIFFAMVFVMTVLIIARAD
Chain of Nicotinic acetylcholine receptor alpha9/alpha10 (Q9JLB5 whole entry): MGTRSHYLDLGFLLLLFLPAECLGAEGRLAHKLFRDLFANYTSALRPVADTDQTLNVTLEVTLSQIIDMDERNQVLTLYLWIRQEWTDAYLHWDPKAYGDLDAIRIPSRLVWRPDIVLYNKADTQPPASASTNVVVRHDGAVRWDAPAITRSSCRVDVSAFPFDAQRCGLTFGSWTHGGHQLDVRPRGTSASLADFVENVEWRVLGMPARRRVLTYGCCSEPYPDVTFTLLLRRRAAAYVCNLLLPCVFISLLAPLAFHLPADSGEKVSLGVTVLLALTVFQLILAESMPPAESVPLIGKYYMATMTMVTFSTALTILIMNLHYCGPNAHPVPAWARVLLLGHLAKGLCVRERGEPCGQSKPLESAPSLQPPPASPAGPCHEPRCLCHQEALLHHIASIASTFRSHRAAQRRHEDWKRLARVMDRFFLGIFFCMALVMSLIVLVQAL

[2] = molecular target: Neuronal acetylcholine receptor subunit alpha-7 (Rattus norvegicus, UniProt Q05941); test: Antagonist activity at rat alpha7 nACHR expressed in Xenopus laevis oocytes assessed as inhibition of acetyl choline-induced membrane currents pre-incubated for 5 mins prior to acetyl choline pulse at -70 mV potential by two-electrode voltage clamp assay
Chain of Neuronal acetylcholine receptor subunit alpha-7 (Q05941 whole entry): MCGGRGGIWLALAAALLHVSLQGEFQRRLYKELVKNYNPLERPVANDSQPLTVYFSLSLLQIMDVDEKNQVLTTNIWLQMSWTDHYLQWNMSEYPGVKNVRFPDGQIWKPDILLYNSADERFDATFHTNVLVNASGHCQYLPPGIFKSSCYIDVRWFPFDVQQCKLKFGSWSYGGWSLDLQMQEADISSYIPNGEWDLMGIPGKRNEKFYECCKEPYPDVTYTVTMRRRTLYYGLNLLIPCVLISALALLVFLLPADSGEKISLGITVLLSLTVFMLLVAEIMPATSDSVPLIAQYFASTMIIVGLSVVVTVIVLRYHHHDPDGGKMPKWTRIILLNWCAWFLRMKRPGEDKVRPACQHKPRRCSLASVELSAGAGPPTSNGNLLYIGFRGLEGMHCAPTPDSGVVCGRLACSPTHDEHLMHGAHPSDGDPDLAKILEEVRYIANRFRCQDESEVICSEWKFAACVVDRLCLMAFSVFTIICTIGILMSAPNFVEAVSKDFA

[3] = molecular target: Nicotinic acetylcholine receptor alpha6/alpha3/beta4 (Rattus norvegicus, UniProt P04757+P12392+P43143); test: Antagonist activity at rat alpha6/alpha3beta4 nAChR nACHR expressed in Xenopus laevis oocytes assessed as inhibition of acetyl choline-induced membrane currents pre-incubated for 5 mins prior to acetyl choline pulse at -70 mV potential by two-electrode voltage clamp assay
Chain of Nicotinic acetylcholine receptor alpha6/alpha3/beta4 (P04757 whole entry): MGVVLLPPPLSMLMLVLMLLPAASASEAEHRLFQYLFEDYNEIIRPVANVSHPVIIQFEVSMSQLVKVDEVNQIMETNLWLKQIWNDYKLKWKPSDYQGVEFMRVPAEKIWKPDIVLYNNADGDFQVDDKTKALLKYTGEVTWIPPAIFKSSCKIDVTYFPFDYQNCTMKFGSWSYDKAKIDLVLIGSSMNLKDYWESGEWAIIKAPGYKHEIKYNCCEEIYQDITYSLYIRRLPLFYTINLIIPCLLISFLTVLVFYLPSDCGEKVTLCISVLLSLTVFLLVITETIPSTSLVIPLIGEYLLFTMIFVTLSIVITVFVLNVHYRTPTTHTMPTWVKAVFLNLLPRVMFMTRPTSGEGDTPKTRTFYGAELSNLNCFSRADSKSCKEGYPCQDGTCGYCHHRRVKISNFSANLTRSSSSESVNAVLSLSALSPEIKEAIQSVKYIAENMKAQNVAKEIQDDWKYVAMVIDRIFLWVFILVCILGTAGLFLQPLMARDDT
Chain of Nicotinic acetylcholine receptor alpha6/alpha3/beta4 (P12392 whole entry): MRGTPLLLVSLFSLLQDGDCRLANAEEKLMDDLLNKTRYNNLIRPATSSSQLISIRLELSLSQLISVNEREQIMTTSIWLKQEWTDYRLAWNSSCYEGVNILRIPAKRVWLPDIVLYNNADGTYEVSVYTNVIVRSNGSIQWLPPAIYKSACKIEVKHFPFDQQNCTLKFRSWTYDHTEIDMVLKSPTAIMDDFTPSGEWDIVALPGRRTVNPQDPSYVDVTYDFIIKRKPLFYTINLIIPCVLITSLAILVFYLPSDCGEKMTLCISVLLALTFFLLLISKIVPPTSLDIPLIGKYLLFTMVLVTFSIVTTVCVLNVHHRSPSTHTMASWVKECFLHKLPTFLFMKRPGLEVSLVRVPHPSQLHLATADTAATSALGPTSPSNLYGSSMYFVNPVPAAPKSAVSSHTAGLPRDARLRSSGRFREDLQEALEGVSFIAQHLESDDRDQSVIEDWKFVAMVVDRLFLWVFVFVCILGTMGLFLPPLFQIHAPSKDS
Chain of Nicotinic acetylcholine receptor alpha6/alpha3/beta4 (P43143 whole entry): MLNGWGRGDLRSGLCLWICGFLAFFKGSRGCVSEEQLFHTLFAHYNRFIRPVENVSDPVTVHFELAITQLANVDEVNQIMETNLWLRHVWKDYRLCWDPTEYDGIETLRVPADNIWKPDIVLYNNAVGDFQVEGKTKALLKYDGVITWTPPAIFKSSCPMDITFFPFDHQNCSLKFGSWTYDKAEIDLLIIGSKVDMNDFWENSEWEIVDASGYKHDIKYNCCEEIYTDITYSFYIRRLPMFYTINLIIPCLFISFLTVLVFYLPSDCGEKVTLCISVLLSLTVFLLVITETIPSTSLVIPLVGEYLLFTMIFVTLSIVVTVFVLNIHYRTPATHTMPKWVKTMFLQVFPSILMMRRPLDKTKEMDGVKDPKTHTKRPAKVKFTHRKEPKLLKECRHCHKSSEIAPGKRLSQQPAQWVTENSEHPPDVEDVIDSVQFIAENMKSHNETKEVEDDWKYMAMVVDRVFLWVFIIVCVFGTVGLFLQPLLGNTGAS
How it was run: (§1)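 Rat subunit cRNAs (equimolar, ≥10 ng each) were expressed in oocytes held at 17 °C in ND96 and clamped at -70 mV 2-5 days after injection. Perfusate was ND96 with 0.1 mg/mL BSA and 1 µM atropine. After 5 min toxin exposure, 100 µM ACh was applied for 1 s/min. % response was fitted to a Hill equation for IC50 and nH, at room temperature, n=3-6.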

[4] = molecular target: Neuronal acetylcholine receptor; alpha3/beta4 (Rattus norvegicus, UniProt P04757+P12392); test: Antagonist activity at rat alpha3beta4 nACHR expressed in Xenopus laevis oocytes assessed as inhibition of acetyl choline-induced membrane currents pre-incubated for 5 mins prior to acetyl choline pulse at -70 mV potential by two-electrode voltage clamp assay; how it was run: as §1
Chain of Neuronal acetylcholine receptor; alpha3/beta4 (P04757 whole entry): as the sequence (P04757 whole entry) above
Chain of Neuronal acetylcholine receptor; alpha3/beta4 (P12392 whole entry): as the sequence (P12392 whole entry) above

[5] = molecular target: Nicotinic acetylcholine receptor alpha6/alpha3/beta4 (Rattus norvegicus) (UniProt P04757+P12392+P43143); test: Antagonist activity at rat alpha6/alpha3beta4 nAChR nACHR expressed in Xenopus laevis oocytes assessed as inhibition of acetyl choline-induced membrane currents at 10 uM pre-incubated for 5 mins prior to acetyl choline pulse at -70 mV potential by two-electrode voltage clamp assay
[6] = molecular target: Neuronal acetylcholine receptor; alpha3/beta4 (Rattus norvegicus) (UniProt P04757+P12392); test: Antagonist activity at rat alpha3beta4 nACHR expressed in Xenopus laevis oocytes assessed as inhibition of acetyl choline-induced membrane currents at 10 uM pre-incubated for 5 mins prior to acetyl choline pulse at -70 mV potential by two-electrode voltage clamp assay

CC[C@H](C)[C@@H]1NC(=O)[C@@H]2CCCN2C(=O)[C@H](CO)NC(=O)[C@H](CCSC)NC(=O)[C@H](C)NC(=O)[C@H](CCCCN)NC(=O)[C@@H]2CSSC[C@H](NC(=O)CN)C(=O)N[C@@H](CSSC[C@@H](C(N)=O)NC1=O)C(=O)N[C@@H](CO)C(=O)N[C@@H](Cc1cnc[nH]1)C(=O)N1CCC[C@H]1C(=O)N[C@@H](C(C)C)C(=O)N2 (H-GCCSHPVCKAMSPIC-NH2; disulfide 2-8, 3-15)
IC50 [1]: > 10000 nM
IC50 [2]: > 10000 nM

CC[C@H](C)[C@@H]1NC(=O)[C@@H]2CCCN2C(=O)[C@H](CO)NC(=O)[C@H](CCSC)NC(=O)[C@H](C)NC(=O)[C@H](Cc2ccccc2)NC(=O)[C@@H]2CSSC[C@H](NC(=O)CN)C(=O)N[C@@H](CSSC[C@@H](C(N)=O)NC1=O)C(=O)N[C@@H](CO)C(=O)N[C@@H](Cc1cnc[nH]1)C(=O)N1CCC[C@H]1C(=O)N[C@@H](C(C)C)C(=O)N2 (H-GCCSHPVCFAMSPIC-NH2; disulfide 2-8, 3-15)
IC50 [3]: 10 nM
IC50 [4]: 11 nM

CC[C@H](C)[C@@H]1NC(=O)[C@@H]2CCCN2C(=O)[C@H](CO)NC(=O)[C@H](CCSC)NC(=O)[C@H](C)NC(=O)[C@H](CC(=O)O)NC(=O)[C@@H]2CSSC[C@H](NC(=O)CN)C(=O)N[C@@H](CSSC[C@@H](C(N)=O)NC1=O)C(=O)N[C@@H](CO)C(=O)N[C@@H](Cc1cnc[nH]1)C(=O)N1CCC[C@H]1C(=O)N[C@H](C(C)C)C(=O)N2
inhibition [5]: < 50%
inhibition [6]: < 50%

CC[C@H](C)[C@@H]1NC(=O)[C@@H]2CCCN2C(=O)[C@H](CO)NC(=O)[C@H](CCSC)NC(=O)[C@H](C)NC(=O)[C@H](CCC(=O)O)NC(=O)[C@@H]2CSSC[C@H](NC(=O)CN)C(=O)N[C@@H](CSSC[C@@H](C(N)=O)NC1=O)C(=O)N[C@@H](CO)C(=O)N[C@@H](Cc1cnc[nH]1)C(=O)N1CCC[C@H]1C(=O)N[C@@H](C(C)C)C(=O)N2 (H-GCCSHPVCEAMSPIC-NH2; disulfide 2-8, 3-15)
inhibition [5]: < 50%

CC[C@H](C)[C@@H]1NC(=O)[C@@H]2CCCN2C(=O)[C@H](CO)NC(=O)[C@H](CCSC)NC(=O)[C@H](C)NC(=O)[C@H](CC(=O)O)NC(=O)[C@@H]2CSSC[C@H](NC(=O)CN)C(=O)N[C@@H](CSSC[C@@H](C(N)=O)NC1=O)C(=O)N[C@@H](CO)C(=O)N[C@@H](Cc1cnc[nH]1)C(=O)N1CCC[C@H]1C(=O)N[C@@H](C(C)C)C(=O)N2
inhibition [5]: < 50%

CC[C@H](C)[C@@H]1NC(=O)[C@@H]2CCCN2C(=O)[C@H](CO)NC(=O)[C@H](CCSC)NC(=O)[C@H](C)NC(=O)[C@H](Cc2cnc[nH]2)NC(=O)[C@@H]2CSSC[C@H](NC(=O)CN)C(=O)N[C@@H](CSSC[C@@H](C(N)=O)NC1=O)C(=O)N[C@@H](CO)C(=O)N[C@@H](Cc1cnc[nH]1)C(=O)N1CCC[C@H]1C(=O)N[C@@H](C(C)C)C(=O)N2 (H-GCCSHPVCHAMSPIC-NH2; disulfide 2-8, 3-15)
IC50 [3]: 19 nM
IC50 [4]: 2 nM
